Here are results for four compounds from ChEMBL document CHEMBL4350992, “Identification of Diketopiperazine-Containing 2-Anilinobenzamides as Potent Sirtuin 2 (SIRT2)-Selective Inhibitors Targeting the "Selectivity Pocket", Substrate-Binding Site, and NAD+-Binding Site” (J Med Chem, 2019).

Data set [1] deals with T1, NAD-dependent protein deacetylase sirtuin-3, mitochondrial (Homo sapiens) (UniProt Q9NTG7).
T1 sequence (whole entry): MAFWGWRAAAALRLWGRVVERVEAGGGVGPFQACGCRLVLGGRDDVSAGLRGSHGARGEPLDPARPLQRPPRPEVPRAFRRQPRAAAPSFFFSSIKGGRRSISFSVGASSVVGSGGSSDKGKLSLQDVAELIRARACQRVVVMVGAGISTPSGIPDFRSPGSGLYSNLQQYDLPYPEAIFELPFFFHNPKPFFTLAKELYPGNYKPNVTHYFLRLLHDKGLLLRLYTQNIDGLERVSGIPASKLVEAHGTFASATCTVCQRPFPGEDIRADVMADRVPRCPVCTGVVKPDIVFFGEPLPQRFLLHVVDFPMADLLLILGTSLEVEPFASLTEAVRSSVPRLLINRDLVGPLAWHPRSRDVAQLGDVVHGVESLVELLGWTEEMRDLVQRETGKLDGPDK
Put plainly: Inhibition of human N-terminal His-tagged SIRT3 (102 to 399 residues) expressed in Escherichia coli at 50 uM using p53 (Gln-Pro-Lys-Lys(Ac)) (317 to 320 residues) as substrate incubated for 3 hrs measured up to 30 mins by fluorescence assay relative to control.

Data set [2] deals with T2, NAD-dependent protein deacetylase sirtuin-2 (Homo sapiens, UniProt Q8IXJ6).
T2 sequence (Q8IXJ6 whole entry): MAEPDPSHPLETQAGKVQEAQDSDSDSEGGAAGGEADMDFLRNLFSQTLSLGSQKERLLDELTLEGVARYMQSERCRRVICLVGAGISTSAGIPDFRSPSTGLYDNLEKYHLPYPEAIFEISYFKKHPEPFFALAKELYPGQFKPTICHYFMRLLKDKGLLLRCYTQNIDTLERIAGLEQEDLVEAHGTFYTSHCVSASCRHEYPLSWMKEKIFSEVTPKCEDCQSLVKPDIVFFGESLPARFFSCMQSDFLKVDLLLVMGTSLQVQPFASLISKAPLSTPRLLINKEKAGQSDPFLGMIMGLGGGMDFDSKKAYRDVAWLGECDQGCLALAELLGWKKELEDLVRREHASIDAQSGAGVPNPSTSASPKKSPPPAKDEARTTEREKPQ
In words: Inhibition of human N-terminal His-tagged SIRT2 expressed in Escherichia coli using p53 (Gln-Pro-Lys-Lys(Ac)) (317 to 320 residues) as substrate incubated for 3 hrs measured up to 30 mins by fluorescence assay.

The target in data set [3] is T3, NAD-dependent protein deacetylase sirtuin-2 (Homo sapiens) (UniProt Q8IXJ6).
T3 sequence (whole entry): T2 sequence (Q8IXJ6 whole entry)
Put plainly: Inhibition of human N-terminal His-tagged SIRT2 expressed in Escherichia coli at 1 uM using p53 (Gln-Pro-Lys-Lys(Ac)) (317 to 320 residues) as substrate incubated for 3 hrs measured up to 30 mins by fluorescence assay relative to control.

In data set [4] the target is T4, NAD-dependent protein deacetylase sirtuin-1 (Homo sapiens) (UniProt Q96EB6).
T4 sequence (whole entry): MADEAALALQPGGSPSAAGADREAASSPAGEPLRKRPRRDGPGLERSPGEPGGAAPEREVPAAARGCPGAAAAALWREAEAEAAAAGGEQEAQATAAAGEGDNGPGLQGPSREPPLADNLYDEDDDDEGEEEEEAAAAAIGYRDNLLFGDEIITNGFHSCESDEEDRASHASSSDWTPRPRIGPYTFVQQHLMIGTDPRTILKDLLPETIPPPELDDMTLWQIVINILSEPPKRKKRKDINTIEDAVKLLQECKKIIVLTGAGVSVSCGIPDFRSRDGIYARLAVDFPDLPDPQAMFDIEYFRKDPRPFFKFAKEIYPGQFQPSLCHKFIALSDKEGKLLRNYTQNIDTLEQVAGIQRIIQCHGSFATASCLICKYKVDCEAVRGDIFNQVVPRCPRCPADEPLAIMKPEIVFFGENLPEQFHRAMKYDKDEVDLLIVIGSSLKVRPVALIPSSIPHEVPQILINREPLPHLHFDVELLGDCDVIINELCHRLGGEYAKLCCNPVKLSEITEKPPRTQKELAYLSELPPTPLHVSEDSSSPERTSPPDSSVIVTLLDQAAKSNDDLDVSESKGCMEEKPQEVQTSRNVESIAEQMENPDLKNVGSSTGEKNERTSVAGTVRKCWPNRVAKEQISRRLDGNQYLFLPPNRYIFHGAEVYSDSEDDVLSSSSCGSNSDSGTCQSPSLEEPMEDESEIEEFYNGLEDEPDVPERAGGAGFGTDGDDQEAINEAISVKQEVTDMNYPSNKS
In words: Inhibition of human N-terminal His-tagged SIRT1 expressed in Escherichia coli at 50 uM using p53 (Arg-His-Lys-Lys(Ac)) (379 to 382 residues) as substrate incubated for 3 hrs measured up to 30 mins by fluorescence assay relative to control.

In data set [5] the target is T4, NAD-dependent protein deacetylase sirtuin-1 (Homo sapiens). Put plainly: Inhibition of human N-terminal His-tagged SIRT1 expressed in Escherichia coli at 100 uM using p53 (Arg-His-Lys-Lys(Ac)) (379 to 382 residues) as substrate incubated for 3 hrs measured up to 30 mins by fluorescence assay relative to control.
Data set [6] concerns the target T1, NAD-dependent protein deacetylase sirtuin-3, mitochondrial (Homo sapiens). In words: Inhibition of human N-terminal His-tagged SIRT3 (102 to 399 residues) expressed in Escherichia coli at 100 uM using p53 (Gln-Pro-Lys-Lys(Ac)) (317 to 320 residues) as substrate incubated for 3 hrs measured up to 30 mins by fluorescence assay relative to control.
The target of data set [7] is T3, NAD-dependent protein deacetylase sirtuin-2 (Homo sapiens). Put plainly: Inhibition of human N-terminal His-tagged SIRT2 expressed in Escherichia coli at 10 uM using p53 (Gln-Pro-Lys-Lys(Ac)) (317 to 320 residues) as substrate incubated for 3 hrs measured up to 30 mins by fluorescence assay relative to control.
Data set [8] addresses NAD-dependent protein deacylase sirtuin-5, mitochondrial (Homo sapiens) (UniProt Q9NXA8). Put plainly: Inhibition of human N-terminal His-tagged SIRT5 (37 to 310 residues) expressed in Escherichia coli at 100 uM using flour de lys succinyl as substrate incubated for 3 hrs measured up to 30 mins by fluorescence assay relative to control.
Data set [9] has as its target T2, NAD-dependent protein deacetylase sirtuin-2. In words: Inhibition of human N-terminal His-tagged SIRT2 expressed in Escherichia coli using p53 (Gln-Pro-Lys-Lys(Ac)) (317 to 320 residues) as substrate incubated for 3 hrs measured up to 30 mins in presence of NAD+ by fluorescence-based Michaelis-Menten plot analysis. To be noted: in the assay text read “incubated for 45 mins” for “incubated for 3 hrs”. The procedure, abridged:
(§1)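 The Fluor de Lys SIRT2 assay was run with reaction time shortened to 45 min. The acetylated substrate concentration was varied at saturating NAD⁺. Inhibitor was tested at 0, 0.1, 0.4, 0.6 and 1 µM, or at 0, 0.02, 0.06, 0.1 and 0.4 µM. Ki was derived from Michaelis–Menten and Lineweaver–Burk plots.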

For data set [10], the system named is N2a. Put plainly: Induction of neurite outgrowth in mouse Neuro2a cells at 0.2 to 2 uM measured after 24 to 48 hrs by microscopic analysis. Type of data set: functional, cell-based. The procedure, abridged:
(§2)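 N2a cells were plated at 1×10⁴ cells/mL in DMEM with 10% FBS, then switched to DMEM with 2% FBS for differentiation. Compound was added for 24 or 48 h and morphology scored by microscopy. A cell counted as differentiated if it had ≥1 neurite longer than twice the soma diameter; ≥100 cells were counted per condition. Triplicate experiments, mean ± SD, one-way ANOVA with Dunnett's test.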

For data set [11], the system named is MCF7. In words: Growth inhibition of human MCF7 cells at 30 uM measured after 72 hrs by AlamarBlue assay relative to control. The data set is classed as functional. To be noted: MCF7, 72 h, read-out: GI. The procedure, abridged: (§3)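 MCF-7 cells in DMEM with 10% FBS were seeded at 1×10³ cells/well. After 24 h at 37°C, 5% CO₂, compound in medium was added at varying concentrations for 72 h. AlamarBlue was then added for 3 h and fluorescence read (ex 540/em 590 nm). Percent growth was calculated from the readings, and GI50 from the dose response. Three independent determinations.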
On the technique in general: Resazurin is reduced to fluorescent resorufin, in cell work by metabolically active cells.

In data set [12] the target is T3, NAD-dependent protein deacetylase sirtuin-2 (Homo sapiens). Put plainly: Competitive inhibition of human N-terminal His-tagged SIRT2 expressed in Escherichia coli up to uM using varying levels of p53 (Gln-Pro-Lys-Lys(Ac)) (317 to 320 residues) as substrate incubated for 3 hrs measured up to 30 mins in presence of NAD+ by Lineweaver-burk plot analysis. Particulars: in the assay text read “incubated for 45 mins” for “incubated for 3 hrs”. The procedure, abridged:
as §1

Data set [13] concerns N2a. In words: Induction of neurite outgrowth in mouse Neuro2a cells assessed as differentiated cells at 2 uM measured after 48 hrs by microscopic analysis (reference value: 4.18 +/- 1.67%). Type of data set: functional. The procedure, abridged: as §2
The test system of data set [14] is MCF7. Put plainly: Growth inhibition of human MCF7 cells measured after 72 hrs by AlamarBlue assay. Type of data set: functional. Put shortly:
as §3

Data set [15] concerns N2a. Put plainly: Induction of neurite outgrowth in mouse Neuro2a cells assessed as differentiated cells at 2 uM measured after 24 hrs by microscopic analysis (reference value: 2.53 +/- 0.76%). Type of data set: functional. The procedure, abridged:
as §2

Data set [16] concerns the target Lysine-specific demethylase 5A (Homo sapiens) (UniProt P29375). Put plainly: Inhibition of human C-terminal FLAG-tagged KDM5A (1 to 1090 residues) expressed in baculovirus infected Sf9 insect cells at 2.5 to 100 uM using H3(1-21)K4(Me3)-GGK(Biotin)/2-OG as substrate measured after 1 hr by Alphalisa assay.
In data set [17] the target is T5, NAD-dependent protein deacetylase sirtuin-1 (Homo sapiens, UniProt Q96EB6).
T5 sequence (Q96EB6 whole entry): T4 sequence (whole entry)
Put plainly: Inhibition of human N-terminal His-tagged SIRT1 expressed in Escherichia coli using p53 (Arg-His-Lys-Lys(Ac)) (379 to 382 residues) as substrate incubated for 3 hrs measured up to 30 mins by fluorescence assay.

Data set [18] has as its target Histone deacetylase (Homo sapiens) (UniProt Q13547+O15379+Q9UBN7+Q92769+Q9UQL6+Q8WUI4+Q9BY41+Q96DB2+P56524+Q9UKV0+Q969S8). In words: Inhibition of HDAC in human HeLa cell nuclear extract at 2.5 to 100 uM using fluor de lys as substrate by fluorescence assay. Type of data set: cell-free.
For data set [19], the target named is T3, NAD-dependent protein deacetylase sirtuin-2 (Homo sapiens). Put plainly: Binding affinity to recombinant human full-length N-terminal His-tagged SIRT2 expressed in baculovirus infected Sf9 insect cells assessed as ADP ribose-compound complex formation measured after 5 mins in presence of NAD+ by MALDI-TOF analysis. The procedure, abridged:
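Recombinant SIRT2 at 1.9 µM, 500 µM NAD⁺ and 1 mM compound were reacted for 5 min at 37°C in 40 mM sodium phosphate pH 7.0 with 240 mM NaCl, 120 mM imidazole, 0.2 mM DTT, 20% glycerol and 2% DMSO. Controls lacked compound, NAD⁺ or enzyme. Mixtures were diluted, desalted on C18 tips and analysed by MALDI-TOF in reflectron negative-ion mode with α-cyano-4-hydroxycinnamic acid matrix.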

The nature of data set [20]: Solubility of the compound in buffer/DMSO at 100 uM. The data set is classed as physicochemical.

Activity calls are given as the source filed them. The calls are words filed in the database; no cut-off is given here.

Chain of NAD-dependent protein deacylase sirtuin-5, mitochondrial (Homo sapiens) (Q9NXA8 37-310 limits assumed): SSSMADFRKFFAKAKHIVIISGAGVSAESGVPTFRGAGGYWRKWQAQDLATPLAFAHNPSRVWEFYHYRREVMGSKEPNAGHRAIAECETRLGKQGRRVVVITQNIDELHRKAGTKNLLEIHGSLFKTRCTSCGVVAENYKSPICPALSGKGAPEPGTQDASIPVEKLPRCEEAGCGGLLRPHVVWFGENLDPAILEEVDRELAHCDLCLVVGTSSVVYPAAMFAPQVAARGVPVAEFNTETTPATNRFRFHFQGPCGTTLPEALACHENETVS
Chain of Lysine-specific demethylase 5A (Homo sapiens) (P29375 whole entry, the tested form may be a part): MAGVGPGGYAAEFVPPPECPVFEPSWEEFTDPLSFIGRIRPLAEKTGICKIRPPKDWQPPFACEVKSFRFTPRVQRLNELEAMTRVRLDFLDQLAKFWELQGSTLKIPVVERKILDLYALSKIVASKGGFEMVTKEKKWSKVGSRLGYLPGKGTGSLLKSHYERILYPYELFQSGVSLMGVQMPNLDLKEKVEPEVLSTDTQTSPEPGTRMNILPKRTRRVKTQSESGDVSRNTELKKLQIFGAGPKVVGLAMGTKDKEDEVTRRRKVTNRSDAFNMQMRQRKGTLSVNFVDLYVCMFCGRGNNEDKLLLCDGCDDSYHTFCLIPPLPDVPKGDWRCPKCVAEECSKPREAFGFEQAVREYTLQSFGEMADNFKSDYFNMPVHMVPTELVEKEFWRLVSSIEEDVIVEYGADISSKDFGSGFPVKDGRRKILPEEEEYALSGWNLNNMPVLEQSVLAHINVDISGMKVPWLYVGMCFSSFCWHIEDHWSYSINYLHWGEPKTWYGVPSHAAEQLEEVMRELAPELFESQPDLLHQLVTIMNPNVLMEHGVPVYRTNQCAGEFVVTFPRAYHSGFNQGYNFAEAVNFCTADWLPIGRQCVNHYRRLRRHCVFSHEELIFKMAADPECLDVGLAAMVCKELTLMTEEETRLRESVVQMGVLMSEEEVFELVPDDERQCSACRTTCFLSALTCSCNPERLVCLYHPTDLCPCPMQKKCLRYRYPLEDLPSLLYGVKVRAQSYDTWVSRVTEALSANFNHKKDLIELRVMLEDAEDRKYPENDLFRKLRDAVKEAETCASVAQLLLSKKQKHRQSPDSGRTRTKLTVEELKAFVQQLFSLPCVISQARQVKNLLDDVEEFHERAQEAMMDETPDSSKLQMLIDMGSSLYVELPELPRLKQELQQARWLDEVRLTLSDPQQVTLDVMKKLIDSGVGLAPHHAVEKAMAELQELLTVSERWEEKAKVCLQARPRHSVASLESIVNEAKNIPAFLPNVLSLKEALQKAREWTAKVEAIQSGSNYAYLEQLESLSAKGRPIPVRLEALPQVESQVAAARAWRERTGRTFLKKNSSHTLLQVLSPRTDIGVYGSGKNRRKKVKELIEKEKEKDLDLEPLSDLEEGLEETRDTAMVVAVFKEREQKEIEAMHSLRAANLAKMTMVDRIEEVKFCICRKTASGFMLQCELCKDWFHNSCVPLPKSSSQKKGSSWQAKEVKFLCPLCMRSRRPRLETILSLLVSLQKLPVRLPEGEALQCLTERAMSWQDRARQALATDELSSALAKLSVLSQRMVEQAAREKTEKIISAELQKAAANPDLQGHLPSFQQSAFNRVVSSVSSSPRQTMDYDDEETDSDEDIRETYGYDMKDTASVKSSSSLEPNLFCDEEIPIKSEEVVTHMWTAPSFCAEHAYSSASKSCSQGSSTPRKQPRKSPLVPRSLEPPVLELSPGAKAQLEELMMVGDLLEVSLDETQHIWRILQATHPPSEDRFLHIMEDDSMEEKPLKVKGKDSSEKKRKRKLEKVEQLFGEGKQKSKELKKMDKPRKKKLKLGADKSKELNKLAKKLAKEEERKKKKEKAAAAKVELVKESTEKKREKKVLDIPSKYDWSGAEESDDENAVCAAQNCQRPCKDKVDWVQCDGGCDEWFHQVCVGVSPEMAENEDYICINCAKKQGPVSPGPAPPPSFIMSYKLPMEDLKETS

`Cc1cc(C)nc(SCC(=O)Nc2cccc(Nc3ccccc3C(N)=O)c2)n1`: the inhibition (in general, the relative decrease from the control value, in per cent) was found to be 63% in [1]; 47% in data set [3]; 16% in data set [4]; 28% in [5]; 80% in [6]; 93% in data set [7]. Also, the inhibition in data set [8] was determined as 16%. 1180 nM corresponded to half-maximal inhibition in data set [2] (IC50).

For `O=C(CNC(=O)c1ccccc1Nc1cccc(OCCc2ccccc2)c1)NCCCC[C@@H]1NC(=O)CNC1=O`, the Ki (usually the equilibrium dissociation constant of an inhibitor or competing ligand from its target) in data set [9] worked out at 470 nM. In addition, in data set [2], the midpoint of inhibition, the IC50, lay at 600 nM. Further, in data set [10], the result was inactive. For the same compound, the inhibition in [3] was determined as 59%; in data set [4], 9%; in data set [5] it was 13%; in data set [6] it was 17%; in data set [7], 92%; in data set [8], 2%. Besides, the inhibition of growth at 30 µM in data set [11] is 40%. Also, in [12], the inhibition entry is “Active”.

Take `O=C1CNC(=O)[C@H](CCCCNC(=S)CNC(=O)c2ccccc2Nc2cccc(OCCc3ccccc3)c2)N1`: the Activity in data set [13] was 12.27%; in [15] it was 4.54%. In data set [14], the “growth inhibition (GI)” value is “Dose-dependent effect”. Moreover, the GI50 (as a rule, the concentration giving 50% growth inhibition) in data set [14] (MCF7, 72 h) is 11500 nM. Moreover, the Ki in [9] stood at 68 nM. The figures for the IC50 in data set [2] and in [17] were 310 nM and 77400 nM, respectively. For the same compound, the inhibition result in data set [16] and in data set [18] was “inactive” each time. Besides, the results for the inhibition in [3], in data set [4] and in [8] were 73%, 41% and 0%, respectively. Besides, the inhibition of growth at 30 µM in [11] came out at 96%. Further, the result in [19] was Active. The inhibition entry in data set [12] is “Active”.

`C[C@H](NC(=O)[C@H](CCCCNC(=O)CNC(=O)c1ccccc1Nc1cccc(OCCc2ccccc2)c1)NC(=O)OCc1ccccc1)C(N)=O`: the solubility entry in data set [20] was “Insoluble”. In addition, the inhibition in data set [5] worked out at 51%; in [6], 61%; in data set [8], 6%.
